A short description of series [1]: Drug metabolism in po dosed C57BL/6 mouse assessed as psilocin formation measured upto 24 hrs by LC-MS analysis. The series is classed as ADME, organism-based. As to conditions: in vivo, dose 1-10 mg/kg.
Series [2] is described as follows: Drug metabolism in C57BL/6 mouse assessed as psilocin formation at 1 mg/kg, iv measured upto 24 hrs by LC-MS analysis. The series is classed as ADME, organism-based. As to conditions: in vivo.
Series [3] is described as follows: Metabolic stability in human liver S9 fraction assessed as half life at 2.5 uM measured upto 120 mins in presence of NADPH by LC-MS analysis. Type of series: ADME, subcellular. The note with it: s9, 2 h, 2.5 µM. The method, boiled down: (§1)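 2.5 μM compound at 37 °C in 50 mM potassium phosphate pH 7.4 with 3 mM MgCl2, 1 mM EDTA and an NADPH regenerating system. […] Sampled at 0–120 min in 20-min steps, acetonitrile quench, LC-MS of parent. T1/2 from one-phase exponential decay fit.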

Series [4] in a line: Metabolic stability in human liver microsomes assessed as half life at 2.5 uM measured upto 120 mins in presence of NADPH by LC-MS analysis. The note with it: microsomes, 2 h, 2.5 µM. The series is classed as ADME, Microsome. The method, boiled down: as §1
On the technique in general: Liver microsomes are a subcellular fraction often used to study metabolism.

Series [5] is described as follows: Metabolic stability in human intestine S9 fraction assessed as half life at 2.5 uM measured upto 120 mins in presence of NADPH by LC-MS analysis. The series is classed as ADME, subcellular. As to conditions: s9, 2 h. The method, boiled down: as §1
The nature of series [6]: Metabolic stability in human intestine microsomes assessed as half life at 2.5 uM measured upto 120 mins in presence of NADPH by LC-MS analysis. The series is classed as ADME, Microsome. The note with it: 2 h. The method in brief: as §1
Series [7] is described as follows: Metabolic stability in human serum assessed as half life at 2.5 uM measured upto 120 mins in presence of NADPH by LC-MS analysis. The note with it: 2 h. The series is classed as ADME, cell-free. The method, boiled down: as §1
A short description of series [8]: Drug metabolism in human liver S9 fraction assessed as psilocin formation at 2.5 uM after 120 mins by LC-MS analysis. Type of series: ADME, subcellular. As to conditions: s9, 2 h. The method in brief: (§2)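 2.5 μM compound in 50 mM potassium phosphate pH 7.4 with 3 mM MgCl2, 1 mM EDTA and an NADPH regenerating system. Incubated at 37 °C with human liver or intestinal S9 or microsomes (400 μg/mL protein) or 10% human AB serum. Acetonitrile quench, then LC-MS; psilocin concentration read at 120 min.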

Series [9] in a line: Drug metabolism in human liver microsomes assessed as psilocin formation at 2.5 uM after 120 mins by LC-MS analysis. The series is classed as ADME, Microsome. As to conditions: 2 h. The method, boiled down: as §2
The nature of series [10]: Drug metabolism in human intestine S9 fraction assessed as psilocin formation at 2.5 uM after 120 mins by LC-MS analysis. As to conditions: s9, 2 h. The series is classed as ADME, subcellular. The method, boiled down: as §2
A short description of series [11]: Drug metabolism in human intestine microsomes assessed as psilocin formation at 2.5 uM after 120 mins by LC-MS analysis. The series is classed as ADME, Microsome. As to conditions: 2 h. The method in brief: as §2
Series [12] is described as follows: Drug metabolism in human serum assessed as psilocin formation at 2.5 uM after 120 mins by LC-MS analysis. Type of series: ADME, cell-free. As to conditions: 2 h. The method in brief: as §2
A short description of series [13]: Drug metabolism in C57BL/6 mouse assessed as psilocin formation at 10 mg/kg, po measured at 24 hrs by LC-MS analysis. The series is classed as ADME, organism-based. The note with it: in vivo.
The subject of series [14] is Mus musculus. The series is described as follows: Psychedelic activity in mouse assessed as head-twitch response at 1 mg/kg, po measured after 15 to 30 mins. Type of series: functional, organism-based. The note with it: time 15-30 min. The method, boiled down:
(§3)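 C57BL/6 mice, singly housed for 2 days, with 30-min predose chamber acclimation. Single oral 1 mg/kg dose from 100 mM DMSO stock diluted in 0.9% saline; vehicle 1% DMSO in saline. Video-recorded after dosing; head twitches scored blind per 15-min interval (reference time course) or for the 15–30 min window. n = 2–4; one-way ANOVA.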

Series [15] is described as follows: Drug metabolism in C57BL/6 mouse assessed as psilocin Cmax at 3 mg/kg, po measured upto 24 hrs by LC-MS analysis. As to conditions: in vivo. The series is classed as ADME, organism-based. Set-up: dose 3 mg/kg, time < 24 hrs, route po.
The nature of series [16]: Drug metabolism in C57BL/6 mouse assessed as psilocin Cmax at 10 mg/kg, po measured upto 24 hrs by LC-MS analysis. Type of series: ADME, organism-based. More on the design: time < 24 hrs, dose 10 mg/kg, route po. As to conditions: in vivo.
A short description of series [17]: Drug metabolism in C57BL/6 mouse assessed as psilocin AUC(0 to last) at 3 mg/kg, po measured upto 24 hrs by LC-MS analysis. Set-up: time < 24 hrs, dose 3 mg/kg, route po. The note with it: in vivo. Type of series: ADME, organism-based.
Series [18] in a line: Drug metabolism in C57BL/6 mouse assessed as psilocin AUC(0 to last) at 10 mg/kg, po measured upto 24 hrs by LC-MS analysis. Type of series: ADME, organism-based. Set-up: dose 10 mg/kg, time < 24 hrs, route po. The note with it: in vivo.
Series [19] can be described thus: Drug metabolism in C57BL/6 mouse assessed as psilocin formation at 10 mg/kg, po measured after 8 hrs by LC-MS analysis. The series is classed as ADME, organism-based. As to conditions: in vivo.
Series [20] has as its system Mus musculus. Briefly: Psychedelic activity in mouse assessed as head-twitch response at 1 mg/kg, po measured upto 90 mins. Type of series: functional, organism-based. The method, boiled down: as §3
Series [21] concerns Mus musculus. The series is described as follows: Anxiolytic activity in mouse assessed as reduction in MCSP induced marble-burying behavior by measuring decrease in number of buried marbles at 1 mg/kg, po measured upto 7 days. The series is classed as functional, organism-based. The note with it: time <= 7.0 day. The method in brief: (§4)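 Mixed-sex C57BL/6 mice, singly housed. Stress group: 7-day mild chronic stress paradigm with corticosterone 25 μg/mL in 1% ethanol drinking water plus daily 30-min restraint over the last 5 days; controls unstressed. Single oral dose in saline with 1% DMSO at 2.5 μL/g, given 24 h after stress. 10 marbles on 5 cm bedding; % buried over 20 min on days 1 and 7. Ordinary one-way ANOVA; n = 6–11.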

Series [22] can be described thus: Anxiolytic activity in non-stressed mouse assessed as reduction in marble-burying behavior by measuring decrease in number of buried marbles at 1 mg/kg, po measured upto 7 days. Type of series: toxicity, organism-based. As to conditions: in vivo, 168 h, time < 7 day. The method in brief:
as §4

Broadly, the Cmax is the peak of the concentration-time curve.

Activity calls are given as the source filed them. The rule behind the calls is not given here.

Regarding `CN(C)CCc1c[nH]c2cccc(OC(=O)OCC3CC3)c12`, the Drug metabolism entry is “Dose-Dependent Effect” in series [1]; “Metabolite_Detected” in series [2]; 1.177 µM in series [8]; 1.929 µM in series [9]; 0.224 µM in [10]; 0.157 µM in [11]. For the same compound, the Drug metabolism in series [12] is 0.361 µM; in [13], “Metabolite_Detected”. The t1/2 in series [3] came to 9 min; in [4], 4 min; in series [5], 5.45 h; in series [6], 4.52 h; in [7], 3 min. Moreover, in the series with Mus musculus [14], the result was inactive.
Regarding `CN(C)CCc1c[nH]c2cccc(OP(=O)(O)O)c12` [PSILOCYBIN], the Drug metabolism result is “Dose-Dependent Effect” in series [1]; 0 µM in series [8]; 0 µM in [9]; 0.621 µM in series [10]; 0.172 µM in [11]; 0 µM in series [12]. Moreover, the Drug metabolism entry in series [19] is given as “Metabolite_Notdetected”. Also, the t1/2 in series [6] amounted to 3.25 h. For the same compound, the maximum concentration (Cmax) worked out at 52.9 ng/mL in series [15] and 243 ng/mL in [16]. For the same compound, the AUClast in series [17] worked out at 84.4 ng·h/mL; in [18], 397.3 ng·h/mL. Further, the result with Mus musculus [20] and in the series with Mus musculus [21] was Active. In series [22], the Activity result is recorded as “Non-Toxic”.

Values taken from ChEMBL document CHEMBL5335796, “Novel Psilocin Prodrugs with Altered Pharmacological Properties as Candidate Therapies for Treatment-Resistant Anxiety Disorders” (J Med Chem, 2024).
